Experimental data published in ChEMBL document CHEMBL5724801, “EUbOPEN Chemogenomics Library - Multiplex” (2024).
Where “and” joins values, the source holds several entries; their conditions need not be identical. Equal entries are not always repeated.

Tested on: Fibroblast
Assay: Multiplex assay against human fibroblast
Assay type: toxicity, cell-based
Outline: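 Cells stained live at seeding with Hoechst33342, BioTracker Green Microtubule Cytoskeleton Dye, MitoTracker Red and Annexin V Alexa Fluor 680 were imaged on a CQ1 microscope at 37°C and 5% CO2 after compound addition. Their classification by CellPathfinder machine-learning gating ran from Hoechst high-intensity objects versus normal cells, to healthy, pyknosed or fragmented nuclei among normal cells, to mitotic or apoptotic among pyknosed cells. Tubulin, mitochondrial-mass and membrane-permeability phenotypes are per cents of healthy-nucleus cells.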

[1] = 12 h, 1 µM, compound concentration 1 uM
[2] = 12 h, 10 µM, compound concentration 10 uM
[3] = 24 h, 1 µM, compound concentration 1 uM
[4] = 24 h, 10 µM, compound concentration 10 uM
[5] = 48 h, 1 µM, compound concentration 1 uM
[6] = 48 h, 10 µM, compound concentration 10 uM

## CC(C)Oc1ccc(F)c(-c2cnc(N)c(C(=O)Nc3cnccc3N3CCC[C@@H](C(=O)O)C3)n2)c1
[1]
  Population Apoptotic (%): 23.53% and 20.59%
  Population Fragmented Nuclei (%): 23.08% and 16.74%
  Population Healthy Nuclei (%): 53.85% and 68.67%
  Population Hoechst High Intensity Objects (%): 0%
  Population Membrane Permeable-Phenotype (%): 1.68% and 3.12%
  Population Mitochondria Different-Phenotype (%): 7.56% and 5.62%
  Population Mitotic Cells (%): 76.47% and 79.41%
  Population Normal (%): 100%
  Population Pyknosed Nuclei (%): 23.08% and 14.59%
  Population Tubulin-Different-Phenotype (%): 15.97% and 18.12%
  Total Cell Count: 221 and 233
[2]
  Population Apoptotic (%): 16.67% and 33.33%
  Population Fragmented Nuclei (%): 29.81% and 29.75%
  Population Healthy Nuclei (%): 60.87% and 65.82%
  Population Hoechst High Intensity Objects (%): 0%
  Population Membrane Permeable-Phenotype (%): 16.33% and 15.38%
  Population Mitochondria Different-Phenotype (%): 5.61% and 3.53%
  Population Mitotic Cells (%): 83.33% and 66.67%
  Population Normal (%): 100%
  Population Pyknosed Nuclei (%): 9.32% and 4.43%
  Population Tubulin-Different-Phenotype (%): 45.92% and 79.17%
  Total Cell Count: 322 and 474
[3]
  Population Fragmented Nuclei (%): 24.16% and 21.57%
  Population Healthy Nuclei (%): 52.79% and 67.45%
  Population Hoechst High Intensity Objects (%): 0%
  Population Membrane Permeable-Phenotype (%): 4.23% and 3.49%
  Population Mitochondria Different-Phenotype (%): 2.11% and 4.65%
  Population Mitotic Cells (%): 93.55% and 71.43%
  Population Normal (%): 100%
  Population Pyknosed Nuclei (%): 23.05% and 10.98%
  Population Tubulin-Different-Phenotype (%): 14.79% and 23.26%
  Total Cell Count: 269 and 255
[4]
  Population Apoptotic (%): 11.11% and 17.65%
  Population Fragmented Nuclei (%): 39.53% and 37.88%
  Population Healthy Nuclei (%): 53.49% and 59.43%
  Population Hoechst High Intensity Objects (%): 0%
  Population Membrane Permeable-Phenotype (%): 13.04% and 18.13%
  Population Mitochondria Different-Phenotype (%): 11.11% and 4.27%
  Population Mitotic Cells (%): 88.89% and 82.35%
  Population Normal (%): 100%
  Population Pyknosed Nuclei (%): 6.98% and 2.69%
  Population Tubulin-Different-Phenotype (%): 58.94% and 76%
  Total Cell Count: 387 and 631
[5]
  Population Apoptotic (%): 11.96% and 8.33%
  Population Fragmented Nuclei (%): 17.32% and 18.8%
  Population Healthy Nuclei (%): 61.43% and 70.94%
  Population Hoechst High Intensity Objects (%): 0%
  Population Membrane Permeable-Phenotype (%): 1.88% and 3.61%
  Population Mitochondria Different-Phenotype (%): 6.39% and 2.41%
  Population Mitotic Cells (%): 88.04% and 91.67%
  Population Normal (%): 100%
  Population Pyknosed Nuclei (%): 21.25% and 10.26%
  Population Tubulin-Different-Phenotype (%): 24.06% and 42.97%
  Total Cell Count: 433 and 351
[6]
  Population Apoptotic (%): 25% and 75%
  Population Fragmented Nuclei (%): 43.91% and 38.05%
  Population Healthy Nuclei (%): 54.09% and 60.35%
  Population Hoechst High Intensity Objects (%): 0%
  Population Membrane Permeable-Phenotype (%): 15.74% and 24.56%
  Population Mitochondria Different-Phenotype (%): 9.88% and 3.1%
  Population Mitotic Cells (%): 75% and 25%
  Population Normal (%): 100%
  Population Pyknosed Nuclei (%): 2% and 1.6%
  Population Tubulin-Different-Phenotype (%): 61.73% and 91.37%
  Total Cell Count: 599 and 749

## O=C1NCc2ccc3c(-c4cccc(Cl)c4)c[nH]c3c21
[1]
  Population Apoptotic (%): 13.51% and 26.32%
  Population Fragmented Nuclei (%): 16.45% and 5.58%
  Population Healthy Nuclei (%): 59.21% and 76.74%
  Population Hoechst High Intensity Objects (%): 0%
  Population Membrane Permeable-Phenotype (%): 4.44% and 3.64%
  Population Mitochondria Different-Phenotype (%): 8.89% and 8.48%
  Population Mitotic Cells (%): 86.49% and 73.68%
  Population Normal (%): 100%
  Population Pyknosed Nuclei (%): 24.34% and 17.67%
  Population Tubulin-Different-Phenotype (%): 10% and 13.33%
  Total Cell Count: 152 and 215
[2]
  Population Apoptotic (%): 23.21% and 34.92%
  Population Fragmented Nuclei (%): 9.88% and 1.93%
  Population Healthy Nuclei (%): 57.56% and 67.63%
  Population Hoechst High Intensity Objects (%): 0%
  Population Membrane Permeable-Phenotype (%): 3.03% and 5%
  Population Mitochondria Different-Phenotype (%): 15.15% and 17.86%
  Population Mitotic Cells (%): 76.79% and 65.08%
  Population Normal (%): 100%
  Population Pyknosed Nuclei (%): 32.56% and 30.43%
  Population Tubulin-Different-Phenotype (%): 8.08% and 17.14%
  Total Cell Count: 172 and 207
[3]
  Population Apoptotic (%): 18.75% and 20.59%
  Population Fragmented Nuclei (%): 13.25% and 6.58%
  Population Healthy Nuclei (%): 65.56% and 79.42%
  Population Hoechst High Intensity Objects (%): 0%
  Population Membrane Permeable-Phenotype (%): 7.07% and 4.66%
  Population Mitochondria Different-Phenotype (%): 10.1% and 5.18%
  Population Mitotic Cells (%): 81.25% and 79.41%
  Population Normal (%): 100%
  Population Pyknosed Nuclei (%): 21.19% and 13.99%
  Population Tubulin-Different-Phenotype (%): 13.13% and 9.84%
  Total Cell Count: 151 and 243
[4]
  Population Apoptotic (%): 30.77% and 40.54%
  Population Fragmented Nuclei (%): 11.59% and 4.85%
  Population Healthy Nuclei (%): 64.63% and 77.18%
  Population Hoechst High Intensity Objects (%): 0%
  Population Membrane Permeable-Phenotype (%): 3.77%
  Population Mitochondria Different-Phenotype (%): 12.26% and 8.81%
  Population Mitotic Cells (%): 69.23% and 59.46%
  Population Normal (%): 100%
  Population Pyknosed Nuclei (%): 23.78% and 17.96%
  Population Tubulin-Different-Phenotype (%): 9.43% and 8.81%
  Total Cell Count: 164 and 206
[5]
  Population Apoptotic (%): 20.83% and 38.89%
  Population Fragmented Nuclei (%): 10.71% and 5.78%
  Population Healthy Nuclei (%): 75% and 86.22%
  Population Hoechst High Intensity Objects (%): 0%
  Population Membrane Permeable-Phenotype (%): 4.76% and 5.67%
  Population Mitotic Cells (%): 79.17% and 61.11%
  Population Normal (%): 100%
  Population Pyknosed Nuclei (%): 14.29% and 8%
  Population Tubulin-Different-Phenotype (%): 7.94% and 9.28%
  Total Cell Count: 168 and 225
[6]
  Population Apoptotic (%): 20% and 60%
  Population Fragmented Nuclei (%): 11.49% and 4.95%
  Population Healthy Nuclei (%): 77.01% and 82.67%
  Population Hoechst High Intensity Objects (%): 0%
  Population Membrane Permeable-Phenotype (%): 2.24% and 5.99%
  Population Mitochondria Different-Phenotype (%): 10.45% and 5.99%
  Population Mitotic Cells (%): 80% and 40%
  Population Normal (%): 100%
  Population Pyknosed Nuclei (%): 11.49% and 12.38%
  Population Tubulin-Different-Phenotype (%): 5.97% and 10.18%
  Total Cell Count: 174 and 202

## COc1ccc2nc3ccc(OC)cc3c(SCCCN)c2c1.Cl
[1]
  Population Apoptotic (%): 27.78% and 22.73%
  Population Fragmented Nuclei (%): 27.67% and 18.52%
  Population Healthy Nuclei (%): 58.1% and 71.3%
  Population Hoechst High Intensity Objects (%): 0%
  Population Membrane Permeable-Phenotype (%): 4.08% and 5.19%
  Population Mitochondria Different-Phenotype (%): 10.88% and 10.39%
  Population Mitotic Cells (%): 72.22% and 77.27%
  Population Normal (%): 100%
  Population Pyknosed Nuclei (%): 14.23% and 10.19%
  Population Tubulin-Different-Phenotype (%): 28.57% and 25.97%
  Total Cell Count: 253 and 216
[2]
  Population Apoptotic (%): 50%
  Population Fragmented Nuclei (%): 83.22% and 87.99%
  Population Healthy Nuclei (%): 15.99% and 11.88%
  Population Hoechst High Intensity Objects (%): 0.3% and 6.47%
  Population Membrane Permeable-Phenotype (%): 6.17% and 4.52%
  Population Mitochondria Different-Phenotype (%): 24.69% and 15.25%
  Population Mitotic Cells (%): 50%
  Population Normal (%): 99.7% and 93.53%
  Population Pyknosed Nuclei (%): 0.79% and 0.13%
  Population Tubulin-Different-Phenotype (%): 53.09% and 68.93%
  Total Cell Count: 1016 and 1593
[3]
  Population Apoptotic (%): 7.41% and 18.18%
  Population Fragmented Nuclei (%): 25% and 14.63%
  Population Healthy Nuclei (%): 63.36% and 74.63%
  Population Hoechst High Intensity Objects (%): 0%
  Population Membrane Permeable-Phenotype (%): 4.76% and 3.27%
  Population Mitochondria Different-Phenotype (%): 5.44% and 7.84%
  Population Mitotic Cells (%): 92.59% and 81.82%
  Population Normal (%): 100%
  Population Pyknosed Nuclei (%): 11.64% and 10.73%
  Population Tubulin-Different-Phenotype (%): 25.17% and 21.57%
  Total Cell Count: 232 and 205
[4]
  Population Fragmented Nuclei (%): 83.95% and 88.56%
  Population Healthy Nuclei (%): 15.31% and 11.32%
  Population Hoechst High Intensity Objects (%): 0% and 5.09%
  Population Membrane Permeable-Phenotype (%): 1.21% and 3.16%
  Population Mitochondria Different-Phenotype (%): 27.27% and 24.21%
  Population Mitotic Cells (%): 87.5% and 50%
  Population Normal (%): 100% and 94.91%
  Population Pyknosed Nuclei (%): 0.74% and 0.12%
  Population Tubulin-Different-Phenotype (%): 47.27% and 59.47%
  Total Cell Count: 1078 and 1768
[5]
  Population Fragmented Nuclei (%): 28.35% and 15.03%
  Population Healthy Nuclei (%): 66.14% and 83.42%
  Population Hoechst High Intensity Objects (%): 0%
  Population Membrane Permeable-Phenotype (%): 1.79% and 1.24%
  Population Mitotic Cells (%): 71.43% and 100%
  Population Normal (%): 100%
  Population Pyknosed Nuclei (%): 5.51% and 1.55%
  Population Tubulin-Different-Phenotype (%): 18.45% and 20.5%
  Total Cell Count: 254 and 193
[6]
  Population Apoptotic (%): 60%
  Population Fragmented Nuclei (%): 84.38% and 88.09%
  Population Healthy Nuclei (%): 15.23% and 11.61%
  Population Hoechst High Intensity Objects (%): 1.01% and 7.64%
  Population Membrane Permeable-Phenotype (%): 2.56% and 4.71%
  Population Mitochondria Different-Phenotype (%): 6.67% and 4.19%
  Population Mitotic Cells (%): 40%
  Population Normal (%): 98.99% and 92.36%
  Population Pyknosed Nuclei (%): 0.39% and 0.3%
  Population Tubulin-Different-Phenotype (%): 27.69% and 51.83%
  Total Cell Count: 1293 and 1781
